Measurements of several laboratories.
Lines come from different studies, so protocols differ.

COc1c(N2C[C@@H]3CCCN[C@@H]3C2)c(F)cc2c(=O)c(C(=O)O)cn(C3CC3)c12 — MIC (Escherichia coli; microbial growth; ATCC25922): 0.03 µM
Oc1c(Br)cc(Br)cc1-c1[nH]c(Br)c(Br)c1Br — MIC (Staphylococcus aureus; microbial growth; ATCC29213 MSSA): 0.58 µM
N.N.[Cl][Pt][Cl] — IC50 (HK-2; cell growth or viability, MTT; 72 h): 7.59 µM
CN[C@H](CC(C)C)C(=O)N[C@H]1C(=O)N[C@@H](CC(N)=O)C(=O)N[C@H]2C(=O)N[C@H]3C(=O)N[C@H](C(=O)N[C@H](C(=O)O)c4cc(O)cc(O)c4-c4cc3ccc4O)[C@H](O)c3ccc(c(Cl)c3)Oc3cc2cc(c3O[C@@H]2O[C@H](CO)[C@@H](O)[C@H](O)[C@H]2O[C@H]2C[C@](C)(N)[C@H](O)[C@H](C)O2)Oc2ccc(cc2Cl)[C@H]1O — MIC (Staphylococcus aureus; microbial growth, broth dilution; MRSA; 24 h, drug-resistant strain): 0.67 µM
O=c1ccc2nc3ccc(O)cc3oc-2c1 — MIC (Escherichia coli; microbial growth; 24 h): > 32 µg/mL
COc1c(N2CC3CCCNC3C2)c(F)cc2c(=O)c(C(=O)OCc3cnc([N+](=O)[O-])s3)cn(C3CC3)c12 (centres unmarked) — MIC (Escherichia coli; microbial growth; ATCC25922): 0.09 µM
Oc1c(Cl)cc(Cl)cc1-c1[nH]c(Cl)c(Cl)c1Cl — MIC (Staphylococcus aureus; microbial growth; BAA44 MRSA): 0.06 µM
O=c1ccc2nc3ccc(OCc4ccc([N+](=O)[O-])o4)cc3oc-2c1 — MIC (Staphylococcus aureus; microbial growth; MRSA; 24 h): > 32 µg/mL
